According to ChEMBL document CHEMBL1154664, “From serendipity to rational antituberculosis drug discovery of mefloquine-isoxazole carboxylic acid esters” (J Med Chem, 2009):
Converted amounts (≈) assume the structure as drawn.

Experiments:
[1] = test system: Mycobacterium tuberculosis; assay: Antitubercular activity against replicating Mycobacterium tuberculosis; format: functional
Procedure, shortened: (§1)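 Replicating M. tuberculosis H37Rv cultures; MIC by microplate Alamar Blue assay (MABA) at pH 6.8, run as previously described.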

[2] = Half life in BALB/c mouse at 400 mg/kg, po; format: ADME, organism-based; design: dose 400 mg/kg, route oral; details: in vivo
Procedure, shortened: (§2)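 Female BALB/c mice (20-22 g), groups of twelve, single oral 400 mg/kg dose as a 20 mg/mL suspension in 0.5% carboxymethyl cellulose. Retro-orbital blood at 0, 15, 30, 45, 90 and 120 min. Plasma obtained by centrifugation, then precipitated with three volumes of acetonitrile containing internal standard. Parent and metabolites quantified by LC-MS-MS using positive electrospray and selected reaction monitoring.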

Mus musculus [3] = assay: Plasma concentration in BALB/c mouse assessed as 5-((2,8-bis(trifluoromethyl)qu inolin-4-yloxy)methyl)isoxazole-3-carboxylic acid at 400 mg/kg, po after 90 mins; format: ADME, organism-based; design: dose 400 mg/kg, route oral; details: in vivo, 1.5 h; procedure, shortened: as §2
[4] = AUC in BALB/c mouse at 400 mg/kg, po; format: ADME, organism-based; design: dose 400 mg/kg, route oral; details: plasma; procedure, shortened: as §2
[5] = Selectivity index, ratio of IC50 for Vero cells to IC50 for Mycobacterium tuberculosis H37Rv by Alamar blue susceptibility assay; format: toxicity, cell-based; details: monkey, read-out: Ratio IC50
Mus musculus [6] = assay: Plasma concentration in BALB/c mouse assessed as 5-((2,8-bis(trifluoromethyl)qu inolin-4-yloxy)methyl)isoxazole-3-carboxylic acid at 400 mg/kg, po after 30 mins; format: ADME, organism-based; design: dose 400 mg/kg, route oral; details: in vivo, 0.5 h; procedure, shortened: as §2
Mus musculus [7] = assay: Cmax in BALB/c mouse assessed as 2,8-bis(trifluoromethyl)quinol in-4-ol at 400 mg/kg, po; format: ADME, organism-based; design: dose 400 mg/kg, route oral; details: in vivo; procedure, shortened: as §2
Mus musculus [8] = assay: Cmax in BALB/c mouse assessed as E-Ethyl 5-[2-(4-quinolinyl)eth enyl]-3-isoxazolecarboxylate at 400 mg/kg, po; format: ADME, organism-based; design: dose 400 mg/kg, route oral; details: in vivo; procedure, shortened: as §2
Mus musculus [9] = assay: Tmax in BALB/c mouse assessed as 2,8-bis(trifluoromethyl)quinol in-4-ol at 400 mg/kg, po; format: ADME, organism-based; design: dose 400 mg/kg, route oral; details: in vivo; procedure, shortened: as §2
[10] = test system: Mycobacterium tuberculosis; assay: Antitubercular activity against non replicating Mycobacterium tuberculosis; format: functional
Procedure, shortened: (§3)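 Nonreplicating M. tuberculosis H37Rv cultures; MIC determined by low oxygen recovery assay (LORA), run as previously described.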

[11] = test system: Mycobacterium tuberculosis; assay: Antitubercular activity against Mycobacterium tuberculosis H37Rv by low oxygen recovery assay; format: functional; procedure, shortened: as §3
[12] = Cmax in BALB/c mouse at 400 mg/kg, po; format: ADME, organism-based; design: dose 400 mg/kg, route oral; details: in vivo; procedure, shortened: as §2
Vero = assay: Cytotoxicity against african green monkey Vero cells after 72 hrs; format: cell-based; details: Chlorocebus sabaeus
Procedure, shortened: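 VERO green monkey kidney cells exposed to compound for 72 h.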

[13] = Selectivity index, ratio of IC50 for Vero cells to IC50 for Mycobacterium tuberculosis H37Rv by low oxygen recovery assay; format: toxicity, cell-based; details: monkey, read-out: Ratio IC50
[14] = test system: Mycobacterium tuberculosis; assay: Antitubercular activity against Mycobacterium tuberculosis H37Rv at pH 6.8 by Alamar blue susceptibility assay; format: functional; procedure, shortened: as §1
[15] = test system: Mycobacterium tuberculosis; assay: Antitubercular activity against Mycobacterium tuberculosis infected in macrophages assessed as reduction in colony forming unit; format: functional
Mus musculus [16] = assay: Plasma concentration in BALB/c mouse assessed as 5-((2,8-bis(trifluoromethyl)qu inolin-4-yloxy)methyl)isoxazole-3-carboxylic acid at 400 mg/kg, po after 3 hrs; format: ADME, organism-based; design: dose 400 mg/kg, route oral; details: in vivo

Structure (SMILES)	selectivity ratio [5]	MIC [11]	IC50 (Vero)	selectivity ratio [13]	MIC [14]	other results
CCOC(=O)c1cc(COc2cc(C(F)(F)F)nc3c(C(F)(F)F)cccc23)on1	> 144	12.2 µM (≈ 5.3 µg/mL)	> 128 µM	> 10.5	0.9 µM (≈ 0.391 µg/mL)	MIC [1]: 0.9 µM (≈ 0.391 µg/mL); half-life [2]: 1.6 h; Cp (Mus musculus [3]): 0.026 µg/mL; AUC [4]: 2.2 µM·h; Cp (Mus musculus [6]): 0.4 µg/mL; Cmax (Mus musculus [7]): 2.71 µg/mL; Cmax (Mus musculus [8]): 0.03 µg/mL; Tmax (Mus musculus [9]): 0.5 h; MIC [10]: 12.2 µM (≈ 5.3 µg/mL); Cmax [12]: 1 µM; EC90 [15]: 4.1 µM; Cp (Mus musculus [16]): 0.1 µg/mL
CCOC(=O)c1cc(/C=C/c2cc(C(F)(F)F)nc3c(C(F)(F)F)cccc23)on1	> 47.5	38.9 µM (≈ 16.7 µg/mL)	> 128 µM	> 3.3	2.7 µM (≈ 1.16 µg/mL)	–
CCOC(=O)c1cc(/C=C/c2ccc3ncccc3c2)on1	> 142	9.3 µM (≈ 2.74 µg/mL)	> 128 µM	> 13.8	0.9 µM (≈ 0.265 µg/mL)	–
CCOC(=O)c1cc(CCc2cc(C(F)(F)F)nc3c(C(F)(F)F)cccc23)on1	> 22.5	12.6 µM (≈ 5.45 µg/mL)	> 128 µM	> 10.2	5.7 µM (≈ 2.46 µg/mL)	–
CCOC(=O)c1cc(/C=C\c2cc(C(F)(F)F)nc3ccc(C(F)(F)F)cc23)on1	–	–	> 128 µM	–	–	–
CCOC(=O)c1cc(C(C)Oc2cc(C(F)(F)F)nc3c(C(F)(F)F)cccc23)on1 (stereo not drawn)	> 30.5	20.7 µM (≈ 9.28 µg/mL)	> 128 µM	> 6.2	4.2 µM (≈ 1.88 µg/mL)	–
CCOC(=O)c1cc(C(C)(C)Oc2cc(C(F)(F)F)nc3c(C(F)(F)F)cccc23)on1	0.6	22.1 µM (≈ 10.2 µg/mL)	23 µM	1	6.8 µM (≈ 3.14 µg/mL)	–
CCOC(=O)c1cc(/C=C\c2ccnc3ccccc23)on1	> 213	3 µM (≈ 0.883 µg/mL)	> 128 µM	> 42.7	0.6 µM (≈ 0.177 µg/mL)	–
CCOC(=O)c1cc(C(=O)Nc2cc(C(F)(F)F)nc3c(C(F)(F)F)cccc23)on1	> 4.3	> 128 µM	> 128 µM	–	29.5 µM (≈ 13.2 µg/mL)	–
CO[C@H]1/C=C/O[C@@]2(C)Oc3c(C)c(O)c4c(O)c(c(/C=N/N5CCN(C)CC5)c(O)c4c3C2=O)NC(=O)/C(C)=C\C=C\[C@H](C)[C@H](O)[C@@H](C)[C@@H](O)[C@@H](C)[C@H](OC(C)=O)[C@@H]1C [RIFAMPIN]	1220	2 µM (≈ 1.65 µg/mL)	–	61	0.1 µM (≈ 0.0823 µg/mL)	–
O=C(O)c1cc(/C=C/c2ccnc3ccccc23)on1	–	–	> 128 µM	–	–	–
CCOC(=O)c1cc(/C=C\c2ccc3ncccc3c2)on1	> 98.4	12.4 µM (≈ 3.65 µg/mL)	> 128 µM	> 10.3	1.3 µM (≈ 0.383 µg/mL)	–
CCCCC(Oc1cc(C(F)(F)F)nc2c(C(F)(F)F)cccc12)c1cc(C(=O)OCC)no1 (stereo not drawn)	0.3	11.9 µM (≈ 5.84 µg/mL)	42.7 µM	3.6	116 µM (≈ 56.8 µg/mL)	–
CCOC(=O)c1cc(-c2cc(C(F)(F)F)nc3c(C(F)(F)F)cccc23)on1	> 7.8	48.1 µM (≈ 19.4 µg/mL)	> 128 µM	> 2.7	16.5 µM (≈ 6.67 µg/mL)	–
OC(c1cc(C(F)(F)F)nc2c(C(F)(F)F)cccc12)C1CCCCN1 (stereo not drawn) [MEFLOQUINE]	0.9	7 µM (≈ 2.65 µg/mL)	11 µM	1.6	13 µM (≈ 4.92 µg/mL)	–
CCOC(=O)c1cc(C(Oc2cc(C(F)(F)F)nc3c(C(F)(F)F)cccc23)c2ccccc2)on1 (stereo not drawn)	–	> 128 µM	> 128 µM	–	> 128 µM	–
CCOC(=O)c1cc(CCc2ccnc3ccccc23)on1	> 47.5	22.5 µM (≈ 6.67 µg/mL)	> 128 µM	> 5.7	2.7 µM (≈ 0.8 µg/mL)	–
CCOC(=O)c1cc(/C=C/c2ccnc3ccc(OC)cc23)on1	> 320	1.1 µM (≈ 0.357 µg/mL)	> 128 µM	> 116	0.4 µM (≈ 0.13 µg/mL)	–
CCOC(=O)c1cc(/C=C\c2ccnc3ccc(OC)cc23)on1	> 80	2 µM (≈ 0.649 µg/mL)	> 128 µM	> 64	1.6 µM (≈ 0.519 µg/mL)	–
CCOC(=O)c1cc(/C=C/c2ccnc3ccccc23)on1	> 640	2.6 µM (≈ 0.765 µg/mL)	> 128 µM	> 49.2	0.2 µM (≈ 0.0589 µg/mL)	half-life [2]: 1.9 h; AUC [4]: 156 µM·h; Cmax [12]: 61.7 µM
